Measurements taken from EPA's CvTdb concentration-time database.

Tests used:
[1] = test system: human; assay: concentration in blood after dosing; negative times count back from the end of exposure; details: dosed: methylethylketone, 400 ppm, inhalation, duration: 4 hr, male
Procedure, shortened: (§1)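 Points were largely digitised from plot screenshots with WebPlotDigitizer or otherwise copied from tables, and they remain in the units each source reported. They come from published in vivo toxicokinetic studies and two structured collections. Sampling and analytical methods follow each source and were often not reported.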

[2] = test system: Rat; assay: concentration in plasma after dosing; details: dosed: Isoeugenol, 17 mg/kg, oral, Male, F344/N
[3] = test system: Rat; assay: concentration in plasma after dosing; details: dosed: Isoeugenol, 17 mg/kg, oral, Female, F344/N
[4] = test system: Rat; assay: concentration in plasma after dosing; details: dosed: Isoeugenol, 17 mg/kg, oral, Female, F344/N; remark: listed apart in the source
[5] = test system: Rat; assay: concentration in plasma after dosing; details: dosed: Isoeugenol, 70 mg/kg, oral, Male, F344/N
[6] = test system: Rat; assay: concentration in plasma after dosing; details: dosed: Isoeugenol, 17 mg/kg, oral, Male, F344/N; remark: listed apart in the source
[7] = test system: Rat; assay: concentration in plasma after dosing; details: 20 min; dosed: Isoeugenol; 17 mg/kg; oral; Male; F344/N
[8] = test system: Rat; assay: concentration in plasma after dosing; details: dosed: Isoeugenol, 17 mg/kg, oral, Female, F344/N; remark: listed apart in the source
[9] = test system: Rat; assay: concentration in plasma after dosing; details: dosed: Isoeugenol, 17 mg/kg, oral, Female, F344/N; remark: listed apart in the source
[10] = test system: Rat; assay: concentration in plasma after dosing; details: dosed: Isoeugenol, 70 mg/kg, oral, Male, F344/N; remark: listed apart in the source
[11] = test system: Rat; assay: concentration in plasma after dosing; details: dosed: Isoeugenol, 17 mg/kg, oral, Female, F344/N; remark: listed apart in the source
[12] = test system: Rat; assay: concentration in plasma after dosing; details: dosed: Isoeugenol, 17 mg/kg, oral, Female, F344/N; remark: listed apart in the source
[13] = test system: Rat; assay: concentration in plasma after dosing; details: 2 h; dosed: Tetralin; 20 mg/kg; iv; Female; Harlan Sprague Dawley
[14] = test system: Rat; assay: concentration in plasma after dosing; details: dosed: Tetralin, 20 mg/kg, iv, Female, Harlan Sprague Dawley
[15] = test system: Rat; assay: concentration in plasma after dosing; details: dosed: Tetralin, 20 mg/kg, iv, Female, Harlan Sprague Dawley; remark: listed apart in the source
[16] = test system: Rat; assay: concentration in plasma after dosing; details: dosed: Tetralin, 2 mg/kg, iv, Male, Harlan Sprague Dawley
[17] = test system: Rat; assay: concentration in plasma after dosing; details: 2 h; dosed: Tetralin; 20 mg/kg; iv; Female; Harlan Sprague Dawley; remark: listed apart in the source
[18] = test system: Rat; assay: concentration in plasma after dosing; details: dosed: Tetralin, 2 mg/kg, iv, Male, Harlan Sprague Dawley; remark: listed apart in the source
[19] = test system: Rat; assay: concentration in plasma after dosing; details: dosed: Tetralin, 2 mg/kg, iv, Male, F344
[20] = test system: rat; assay: concentration in blood after dosing; details: dosed: styrene, 3000 ppm, dermal, duration: 4 hr, male, F344
[21] = test system: human; assay: concentration in expired air after dosing; details: dosed: styrene, inhalation
Procedure, shortened: as §1

CCC(C)=O [methylethylketone]
[1]
Details	concentration in blood [µM]
0.1276 h	272
0.2874 h	258
0.4715 h	227
0.9608 h	208
1.479 h	139
1.973 h	122
2.966 h	102
4.323 h	54.9
4.977 h	22.4
5.98 h	16.2
6.983 h	7.11

[1], during exposure
Details	concentration in blood [µM]
-64 s	309
-3.826 h	72.5
-3.661 h	84.6
-3.486 h	115
-2.992 h	143
-2.503 h	181
-1.994 h	218
-1.011 h	276

C/C=C/c1ccc(O)c(OC)c1 [Isoeugenol]
Details	concentration in plasma [ng/mL]
[2], 3 h	17.2
[2], 10 min	220
[3], 1.5 h	33.6
[3], 20 min	86.9
[4], 1 h	129
[4], 5 h	69.7
[5], 1.5 h	97
[5], 10 min	850
[6], 0.75 h	57
[6], 8 h	19.5
[8], 5 h	28.3
[8], 10 min	430
[9], 1.5 h	52.9
[9], 5 min	355
[10], 6 h	240
[10], 20 min	1840
[11], 1.5 h	26
[11], 2 min	25.6
[12], 2 h	23.2
[12], 2 min	69.1

Details	concentration in plasma [ng/mL]
[7]	105

c1ccc2c(c1)CCCC2 [Tetralin]
Details	concentration in plasma [µg/g]
[13]	0.628
[17]	0.52

Details	concentration in plasma [µg/g]
[14], 0.75 h	2.18
[14], 12 h	0.0369
[15], 1 h	1.98
[15], 24 h	0.0136
[16], 0.5033 h	0.192
[16], 8 h	0.0056
[18], 0.5033 h	0.208
[18], 8 h	0.00401
[19], 0.75 h	0.134
[19], 12 h	0.00182

C=Cc1ccccc1 [styrene]
[20]
Details	concentration in blood [ng/mL]
0.5 h	1550
1 h	3450
2 h	4650
3 h	8180
4 h	8810

[21], male
Details	concentration in expired air [ppm]
0.1527 h, 51 ppm, duration: 1 hr	0.506
0.2175 h, 376 ppm, duration: 1 hr	4
0.2306 h, 216 ppm, duration: 1 hr	2.27
0.2368 h, 51 ppm, duration: 1 hr	0.409
0.2553 h, 99 ppm, duration: 7 hr	1.24
0.3483 h, 99 ppm, duration: 7 hr	1.14
0.4469 h, 376 ppm, duration: 1 hr	3.1
0.4803 h, 51 ppm, duration: 1 hr	0.317
0.5105 h, 99 ppm, duration: 7 hr	1.08
0.7137 h, 376 ppm, duration: 1 hr	2.21
0.8189 h, 99 ppm, duration: 7 hr	0.876
0.9608 h, 216 ppm, duration: 1 hr	0.927
0.9799 h, 51 ppm, duration: 1 hr	0.0904
1.046 h, 376 ppm, duration: 1 hr	1.29
1.064 h, 99 ppm, duration: 7 hr	0.733
1.944 h, 99 ppm, duration: 7 hr	0.648
1.964 h, 216 ppm, duration: 1 hr	0.501
1.984 h, 376 ppm, duration: 1 hr	0.934
1.988 h, 51 ppm, duration: 1 hr	0.0505
2.93 h, 99 ppm, duration: 7 hr	0.521
2.954 h, 376 ppm, duration: 1 hr	0.719
2.958 h, 216 ppm, duration: 1 hr	0.345
3.928 h, 216 ppm, duration: 1 hr	0.226
3.963 h, 376 ppm, duration: 1 hr	0.827
4.085 h, 99 ppm, duration: 7 hr	0.403
4.943 h, 376 ppm, duration: 1 hr	0.594
4.946 h, 216 ppm, duration: 1 hr	0.197
4.988 h, 99 ppm, duration: 7 hr	0.355
5.975 h, 376 ppm, duration: 1 hr	0.586
5.991 h, 216 ppm, duration: 1 hr	0.112
5.998 h, 99 ppm, duration: 7 hr	0.242
7.018 h, 216 ppm, duration: 1 hr	0.0821
19 s, 51 ppm, duration: 1 hr	14.8
41 s, 216 ppm, duration: 1 hr	4.56
65 s, 51 ppm, duration: 1 hr	1.02
96 s, 376 ppm, duration: 1 hr	9.08
141 s, 216 ppm, duration: 1 hr	3.69
148 s, 51 ppm, duration: 1 hr	0.849
148 s, 99 ppm, duration: 7 hr	2.17
196 s, 376 ppm, duration: 1 hr	7.4
214 s, 51 ppm, duration: 1 hr	0.744
251 s, 99 ppm, duration: 7 hr	1.35

[21], 80 ppm, duration: 6 hr
Details	concentration in expired air [ng/mL]
6.225 h	4.3
6.495 h	2.75
7.17 h	1.58
8.16 h	1.16
10.28 h	0.549
12.21 h	0.402
14.37 h	0.315
18.33 h	0.308
23.51 h	0.257
30.62 h	0.148
46.95 h	0.102
